RBBP9 inhibitor: human RBBP9 hydrolase inhibition | O75884 | recombinant RBBP9, FP-Rh probe fluorescence polarization | inhibition, % at 7.94 µM | 220,000 compounds, 0.2% hits | AID 1515;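 active means inhibition above the campaign mean of all tested compounds plus 3 SD, cut at about 14% in these data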;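 further: plate controls were DMSO wells with RBBP9 for no effect and wells lacking RBBP9 protein for full effect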
Target sequence (O75884 whole entry, looked up): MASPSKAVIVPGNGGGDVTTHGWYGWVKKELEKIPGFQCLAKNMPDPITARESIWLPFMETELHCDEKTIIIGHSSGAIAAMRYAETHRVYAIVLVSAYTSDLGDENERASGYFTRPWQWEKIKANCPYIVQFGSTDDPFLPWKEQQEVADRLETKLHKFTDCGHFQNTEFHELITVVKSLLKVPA
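Test system – recombinant human RBBP9 · Input – RBBP9 2.5 µM in dispensing solution, pre-mixing · Medium – Tris buffer pH 8.0, NaCl, Pluronic · Schedule – preincubation 30 min plus labeling 45 min at 25 °C · Measured by – fluorescence polarization · Measure – % inhibition · Controls – DMSO and no-protein wells · Replicates – one well per compound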
ABHD5 PLIN5 PPI: inhibitors of human ABHD5-perilipin-5 interaction | Q00G26+Q8WTS1 | Split G. princeps luciferase complementation, luminescence, 4 h | inhibition, % at 4 µM | 360,000 compounds, 0.78% hits | AID 602281;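 active means inhibition above the mean inhibition across every tested compound plus 3 SD, cut at about 22% in these data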;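 further: 0% = DMSO only wells and the 100% control is not disclosed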
PRMT1 inh: inhibitors of human PRMT1; recombinant PRMT1, activity-based probe fluorescence polarization; inhibition, % at 2.79 µM; 370,000 compounds, 1.3% hits;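 active means inhibition above about 21% made by adding two undisclosed values, limit read from the data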
LEDGF integ inh: blocks HIV-1 LEDGF/p75-dependent DNA integration. 370,000 compounds, 0.64% hits. inhibition, % at 3.7 µM. AID 743269. TR-FRET IN-LEDGF/p75 DNA integration, Eu/Cy5;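 active means inhibition above the screen-wide mean plus 3 SD, cut at about 13% in these data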;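 further: signal is the Cy5 over europium emission ratio at 671 and 618 nm; 0% = plate median of compound wells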
MBD2 DNA inh: blocks human MBD2 binding to methylated DNA; Q9UBB5; TR-FRET, MBD2 binding to methylated oligonucleotide; inhibition, % at 4.4 µM; 370,000 compounds, 0.31% hits; AID 686964; in the data active means inhibition above about 13%
Target sequence (Q9UBB5 whole entry, looked up): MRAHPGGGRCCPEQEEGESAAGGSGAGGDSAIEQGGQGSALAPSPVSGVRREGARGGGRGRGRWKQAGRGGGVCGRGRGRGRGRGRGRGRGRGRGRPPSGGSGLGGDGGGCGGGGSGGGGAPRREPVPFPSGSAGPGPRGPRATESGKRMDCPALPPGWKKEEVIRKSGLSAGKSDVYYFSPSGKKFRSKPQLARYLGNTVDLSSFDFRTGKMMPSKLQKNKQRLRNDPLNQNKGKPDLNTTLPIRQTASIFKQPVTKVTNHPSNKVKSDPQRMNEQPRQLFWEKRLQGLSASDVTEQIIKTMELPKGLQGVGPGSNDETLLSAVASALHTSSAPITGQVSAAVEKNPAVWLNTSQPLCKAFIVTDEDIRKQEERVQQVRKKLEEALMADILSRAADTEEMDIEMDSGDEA
UHRF1 MBD2 ctr: blocks human UHRF1 binding to methylated DNA; Q96T88; UHRF1 binding to methylated oligo, TR-FRET; inhibition, % at 4.4 µM; 370,000 compounds, 0.75% hits; AID 687016; in the data active means inhibition above about 21%;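 further: UHRF1 SRA domain binding a hemimethylated CpG hairpin DNA probe; 0% = median of test compound wells and 100% = reference inhibitor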
RBBP9 inh conf: human RBBP9 inhibition, confirmation. shares compounds with RBBP9 inhibitor. inhibition, % at 7.94 µM. recombinant RBBP9, FP-Rh probe fluorescence polarization. 410 compounds, 36% hits;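 active means inhibition above the hit cutoff derived for the primary screen, cut at about 15% in these data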;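 further: 0% = RBBP9 with DMSO and 100% = wells lacking RBBP9 protein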
Active calls of the source: *. Hits are enriched below; roughly 3.1% of the tested compounds scored in any of these assays.

Results for Cc1cc(N2CCN(CC(C)(C)O)C[C@H]2C)ccc1N1CCN(Cc2ccccc2)[C@@H](C)C1 ?
PRMT1 inh: -2.0; LEDGF integ inh: 1.2; MBD2 DNA inh: -0.2; UHRF1 MBD2 ctr: 5.8

How did Cc1c(C(=O)OCC(=O)Nc2c(C)n(C)n(-c3ccccc3)c2=O)cccc1[N+](=O)[O-] do in these assays?
RBBP9 inhibitor: -6.3; ABHD5 PLIN5 PPI: -7.2; PRMT1 inh: -0.4; LEDGF integ inh: 1.6; MBD2 DNA inh: 0.5; UHRF1 MBD2 ctr: -0.8

Results for O=C(CSc1nnc(-c2ccccc2)n1-c1ccccc1)NN=C/C=C\c1ccccc1[N+](=O)[O-] ?
PRMT1 inh: -10.5; LEDGF integ inh: 5.4; MBD2 DNA inh: -4.0; UHRF1 MBD2 ctr: -3.4

How did COc1cc(C2C(C(=O)OC(C)C)=C(C)Nc3[nH]c(=O)[nH]c(=O)c32)ccc1O (configuration not stated) do in these assays?
RBBP9 inhibitor: 17.1*; ABHD5 PLIN5 PPI: -4.5; PRMT1 inh: -0.3; LEDGF integ inh: -1.0; MBD2 DNA inh: -0.3; UHRF1 MBD2 ctr: -2.3; RBBP9 inh conf: 5.3

Results for CN1CCN(CC(=O)Nc2ccc(S(=O)(=O)N(C)C)cc2)CC1 ?
ABHD5 PLIN5 PPI: -10.0; PRMT1 inh: 2.9; LEDGF integ inh: 7.8; MBD2 DNA inh: 9.6; UHRF1 MBD2 ctr: 21.7*

Results for COc1ccc(Cl)c2sc(N(CCN(C)C)C(=O)CCS(=O)(=O)c3ccc(C)cc3)nc12 ?
ABHD5 PLIN5 PPI: 4.3; PRMT1 inh: -2.2; LEDGF integ inh: 3.1; MBD2 DNA inh: -3.4; UHRF1 MBD2 ctr: -1.7

What do the screens show for `Cc1ccc2c(c1)C1C=CCC1C(C(=O)O)N2` (configuration not stated)?
RBBP9 inhibitor: -1.3

Results for CN(C(=O)c1cn(C)c2ccccc12)c1ccc(Oc2cccnc2)cc1 ?
PRMT1 inh: 3.7; LEDGF integ inh: -2.8; MBD2 DNA inh: 4.2; UHRF1 MBD2 ctr: 2.2

How did CCOc1ccc(S(=O)(=O)Nc2nc3ccccc3nc2Nc2ccc(N3CCOCC3)cc2)cc1 do in these assays?
RBBP9 inhibitor: 16.9*; ABHD5 PLIN5 PPI: 2.0; PRMT1 inh: 12.4; LEDGF integ inh: 4.0; MBD2 DNA inh: -1.6; UHRF1 MBD2 ctr: 0.1; RBBP9 inh conf: 11.2

How did CN(CCCOC(=O)c1cc2ccccc2o1)C1CN(Cc2cn(Cc3ccccc3C(F)(F)F)nn2)S(=O)(=O)C1 (configuration not stated) do in these assays?
PRMT1 inh: 0.0; LEDGF integ inh: 0.8; MBD2 DNA inh: 2.4; UHRF1 MBD2 ctr: 9.2

How did O=C(COC(=O)/C=C/c1ccc(Cl)cc1)NCCc1ccccc1 do in these assays?
RBBP9 inhibitor: 16.6*; ABHD5 PLIN5 PPI: -1.9; PRMT1 inh: -1.1; LEDGF integ inh: 0.6; MBD2 DNA inh: 1.6; UHRF1 MBD2 ctr: 0.6; RBBP9 inh conf: -0.8

Results for CCOC(=O)[C@]12CCC=C1N(Cc1ccccc1)C(=O)[C@H](CC(=O)NCCCCc1ccccc1)C2 ?
ABHD5 PLIN5 PPI: 0.3; PRMT1 inh: 0.7; LEDGF integ inh: 0.5; MBD2 DNA inh: -0.7; UHRF1 MBD2 ctr: -3.3

Results for Cc1ccc(CCP(=O)(O)CN2CCOCC2)cn1 ?
RBBP9 inhibitor: 17.6*; ABHD5 PLIN5 PPI: -0.3; PRMT1 inh: -3.1; LEDGF integ inh: 3.1; MBD2 DNA inh: 2.3; UHRF1 MBD2 ctr: 0.4; RBBP9 inh conf: -1.7

How did CCCC(=O)n1nc(-c2ccc(C)cc2)nc1NCc1ccco1 do in these assays?
RBBP9 inhibitor: 16.5*; ABHD5 PLIN5 PPI: -3.8; PRMT1 inh: -3.4; LEDGF integ inh: 2.1; MBD2 DNA inh: 1.5; UHRF1 MBD2 ctr: -1.9; RBBP9 inh conf: 8.6

Results for COc1ccccc1NC(=O)c1cc2cc(Br)ccc2cc1O ?
RBBP9 inhibitor: 18.8*; ABHD5 PLIN5 PPI: -15.7; PRMT1 inh: 1.2; LEDGF integ inh: -0.7; MBD2 DNA inh: -2.3; UHRF1 MBD2 ctr: 1.9; RBBP9 inh conf: 29.9*

How did Cn1cccc1/C=N/NC(=O)c1ccc[n+]([O-])c1 do in these assays?
RBBP9 inhibitor: -1.1; ABHD5 PLIN5 PPI: 2.5; PRMT1 inh: -2.0; LEDGF integ inh: 2.1; MBD2 DNA inh: 0.7; UHRF1 MBD2 ctr: 22.1*

How did Cc1ccc(C(=O)C[n+]2cc(-c3ccc(C)cc3)n3c2CCCCC3)cc1 do in these assays?
RBBP9 inhibitor: 21.4*; ABHD5 PLIN5 PPI: 1.9; PRMT1 inh: -0.7; LEDGF integ inh: 1.8; MBD2 DNA inh: -1.3; UHRF1 MBD2 ctr: -0.9; RBBP9 inh conf: 2.8

Results for COc1ccc(NC(=O)OCCN2CCCC23CCC(c2ccccc2)CC3)cc1 (configuration not stated) ?
PRMT1 inh: -0.2; LEDGF integ inh: 1.1; MBD2 DNA inh: 1.0; UHRF1 MBD2 ctr: -0.7

What do the screens show for `COc1cccc(C2(O)C(=O)Nc3ccccc32)c1` (configuration not stated)?
ABHD5 PLIN5 PPI: 1.9; PRMT1 inh: -1.7; LEDGF integ inh: -0.8; MBD2 DNA inh: -0.2; UHRF1 MBD2 ctr: 1.2

Results for CC1CCCCC1NC(=O)c1ccc(S(=O)(=O)NCc2ccco2)cc1 (configuration not stated) ?
RBBP9 inhibitor: 17.8*; ABHD5 PLIN5 PPI: -11.8; PRMT1 inh: -2.4; LEDGF integ inh: 6.4; MBD2 DNA inh: -8.3; UHRF1 MBD2 ctr: 1.2; RBBP9 inh conf: 1.3

How did COc1ccc2c(c1)CN1C(=O)N(C3CCCC3)S(=O)(=O)CC21 (configuration not stated) do in these assays?
PRMT1 inh: 2.6; LEDGF integ inh: -2.1; MBD2 DNA inh: -0.9; UHRF1 MBD2 ctr: 0.4

Results for Cc1cc(-n2c(C)cc(C(=O)CSc3ccc4c(c3)OCCO4)c2C)no1 ?
RBBP9 inhibitor: -9.8; ABHD5 PLIN5 PPI: -19.7; PRMT1 inh: 22.3*; LEDGF integ inh: 2.1; MBD2 DNA inh: 1.8; UHRF1 MBD2 ctr: 3.6

Results for O=C(c1ccc2c3c(cccc13)CC2)C1CCCN(Cc2cccnc2)C1 (configuration not stated) ?
RBBP9 inhibitor: -6.5; ABHD5 PLIN5 PPI: 5.1; PRMT1 inh: 0.9; LEDGF integ inh: -2.6; MBD2 DNA inh: -0.6; UHRF1 MBD2 ctr: -1.1

How did O=C(O)CCCCCN=Cc1c(O)c2ccccc2oc1=O do in these assays?
RBBP9 inhibitor: -3.7; ABHD5 PLIN5 PPI: 4.5; PRMT1 inh: 0.0; LEDGF integ inh: -2.7; MBD2 DNA inh: -3.0; UHRF1 MBD2 ctr: 22.7*

What do the screens show for `COc1cccc(CC2(CO)CCCN(Cc3ccc(CN4CCCCC4)s3)C2)c1` (configuration not stated)?
RBBP9 inhibitor: -13.4; ABHD5 PLIN5 PPI: 3.8; PRMT1 inh: -0.1; LEDGF integ inh: -1.2; MBD2 DNA inh: 2.4; UHRF1 MBD2 ctr: 26.8*

What do the screens show for `CCOc1cc(-c2ccc(N)c(OCC)c2)ccc1N`?
RBBP9 inhibitor: 16.3*; ABHD5 PLIN5 PPI: 7.1; PRMT1 inh: 16.2; LEDGF integ inh: -6.6; MBD2 DNA inh: -0.8; UHRF1 MBD2 ctr: -3.2; RBBP9 inh conf: 28.7*

Screening data deposited in PubChem by The Scripps Research Institute Molecular Screening Center.
